The values that follow come from PMC5091660 (Journal of medicinal chemistry, 2016).

For series [1], the target named is T1, S1P1 (Homo sapiens, UniProt P21453). In words: competitive [^32P]S1P binding assay, S1P1. The following applies: for IC50: S1P1 IC50, competition with [^32P]S1P, cell membranes expressing recombinant human S1P1; for decrease in S1P1 binding affinity relative to 28c: head group change of 28c.
The target in series [2] is T1, S1P1. As to the kind of experiment: in vitro functional assay. The class given is cell-based. The method in brief:
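S1P1-TANGO-U2OS cells at 312,500 cells/mL in unsupplemented Freestyle Expression Medium were grown 48 h at 37 °C, 5% CO2. Test compound in DMSO was added (controls 0.5% DMSO final), then incubated 5 h at 37 °C. LiveBLAzer FRET substrate mix with 10 mM probenecid was added for 2 h at r.t. in the dark. Read-out: excitation 405 nm, emission 460 and 535 nm.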

For series [3], the system named is liver of LPS-treated mice. In words: acute biodistribution in LPS-treated and sham mice. The following applies: n = 4 per group. The class given is in vivo, C57BL/6 mice. The essentials: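 About 24 h after sham or LPS treatment, mice received the 18F-labelled test compound (~20 μCi, 0.74 MBq, in 10% ethanol/saline) by tail vein. A separate set received [99mTc]mebrofenin (~4 μCi, 148 KBq) under 2–3% isoflurane/oxygen. Mice were euthanized at 30 or 60 min (n = 4 per group per tracer). Tissues were weighed and gamma-counted against a dilution of the injectate.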

A further series deals with recombinant human S1P2 (Homo sapiens, UniProt O95136). As to the kind of experiment: competitive [^32P]S1P binding assay, S1P2.
recombinant human S1P2, sequence (O95136 whole entry): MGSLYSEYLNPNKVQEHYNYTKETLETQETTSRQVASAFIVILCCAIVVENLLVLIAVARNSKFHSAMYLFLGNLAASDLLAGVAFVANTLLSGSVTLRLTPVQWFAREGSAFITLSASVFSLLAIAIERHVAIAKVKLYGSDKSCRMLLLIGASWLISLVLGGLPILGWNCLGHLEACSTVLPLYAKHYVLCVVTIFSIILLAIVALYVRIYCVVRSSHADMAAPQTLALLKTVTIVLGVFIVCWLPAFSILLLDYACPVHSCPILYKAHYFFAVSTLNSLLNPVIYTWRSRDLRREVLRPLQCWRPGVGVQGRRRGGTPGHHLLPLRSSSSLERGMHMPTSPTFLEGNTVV
The target in another series is recombinant human S1P3 (Homo sapiens, UniProt Q99500). In words: competitive [^32P]S1P binding assay, S1P3.
recombinant human S1P3, sequence (Q99500 whole entry): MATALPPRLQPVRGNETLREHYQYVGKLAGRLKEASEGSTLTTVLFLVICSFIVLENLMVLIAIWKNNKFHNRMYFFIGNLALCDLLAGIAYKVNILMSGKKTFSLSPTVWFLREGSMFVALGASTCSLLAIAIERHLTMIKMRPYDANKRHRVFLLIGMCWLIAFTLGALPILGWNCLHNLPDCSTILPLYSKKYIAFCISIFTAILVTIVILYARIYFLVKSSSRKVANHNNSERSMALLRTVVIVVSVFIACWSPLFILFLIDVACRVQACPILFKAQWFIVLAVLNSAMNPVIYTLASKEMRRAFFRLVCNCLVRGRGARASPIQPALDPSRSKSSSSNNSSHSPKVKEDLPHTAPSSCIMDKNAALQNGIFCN
For series [4], the system named is liver of LPS-treated mice. As to the kind of experiment: [^15O]water microPET study of liver blood flow in LPS-treated and sham mice. The class given is in vivo, C57BL/6 mice. Conditions: 10 min scan after bolus injection via tail vein. The method in brief: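 Adult male C57BL/6 mice (18–23 g) were pretreated ~24 h earlier with saline or LPS and kept under 2–3% isoflurane via nose cone on an Inveon PET/CT. After a transmission scan and CT, they received a bolus of [15O]water (30–55 MBq) by tail vein, followed by a 10 min dynamic scan, ~30 min before the 18F scan. Liver activity was expressed as SUV.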

“Also recorded” adds a separate entry of the source.

T1 sequence (P21453 whole entry): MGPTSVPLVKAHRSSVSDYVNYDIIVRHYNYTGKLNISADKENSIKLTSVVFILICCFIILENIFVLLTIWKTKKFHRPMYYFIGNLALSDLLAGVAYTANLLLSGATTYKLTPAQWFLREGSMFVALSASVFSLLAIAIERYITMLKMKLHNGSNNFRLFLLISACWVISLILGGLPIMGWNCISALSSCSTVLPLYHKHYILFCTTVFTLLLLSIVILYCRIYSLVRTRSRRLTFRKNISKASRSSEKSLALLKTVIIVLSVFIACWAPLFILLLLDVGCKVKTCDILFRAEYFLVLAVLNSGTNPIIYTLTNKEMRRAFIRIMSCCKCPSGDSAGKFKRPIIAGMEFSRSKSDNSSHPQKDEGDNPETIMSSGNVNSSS

In general, IC50 refers to the concentration at which inhibition is half-maximal. Turning to `O=C(O)C1CN(Cc2ccc3oc(-c4ccc(OCCF)c(C(F)(F)F)c4)nc3c2)C1` [Compound 15b, 1-((2-(4-(2-Fluoroethoxy)-3-(trifluoromethyl)phenyl)benzo[d]-oxazol-5-yl)methyl)azetidine-3-carboxylic Acid], the IC50 on S1P1 [1] came to 76.4 ± 21.6 nM.

For the molecule `FCCOc1ccc(-c2nc(-c3ccc(CNCc4nnn[nH]4)cc3)no2)cc1C(F)(F)F` [Compound 28e, N-((1H-Tetrazol-5-yl)methyl)-1-(4-(5-(4-(2-fluoroethoxy)-3-(trifluoromethyl)phenyl)-1,2,4-oxadiazol-3-yl)phenyl)methanamine], the “decrease in S1P1 binding affinity relative to 28c” value on S1P1 [1] was “over 100 fold”.

What is called EC50 is the concentration that produces a half-maximal response. The low end stands for a more potent agent, the high end for a less potent agent. Regarding `COc1cccc(-c2ccc(-c3nc4cc(N5CCC(C(=O)O)CC5)ccc4o3)cc2C(F)(F)F)c1` [Compound 18e, 1-(2-(3′-Methoxy-2-(trifluoromethyl)-[1,1′-biphenyl]-4-yl)benzo-[d]oxazol-5-yl)piperidine-4-carboxylic Acid], on S1P1 [2], the concentration giving a half-maximal response (EC50) stood at 4.9 nM.

Take `O=C(O)C1CCN(c2ccc3oc(-c4ccc(-c5ccc(F)cc5)c(C(F)(F)F)c4)nc3c2)CC1` [Compound 18a, 1-(2-(4′-Fluoro-2-(trifluoromethyl)-[1,1′-biphenyl]-4-yl)benzo[d]-oxazol-5-yl)piperidine-4-carboxylic Acid]: a half-maximal effect at S1P1 [2] (EC50) was put at 0.76 nM.

As to “[^99mTc]-N-(3-bromo-2,4,6-trimethyacetanilide) iminodiacetic acid [[^99mTc]mebrofenin]”, the results for the “liver uptake in LPS-treated mice compared with sham mice” value in series [3] (30 min postinjection) and in series [3] (60 min postinjection) were “increased” and “absence of a significant difference; also recorded: no significant difference”, respectively.

Turning to `O=C(O)C1CN(Cc2ccc(-c3noc(-c4ccc(OCCF)cc4)n3)cc2)C1` [Compound 28b, 1-(4-(5-(4-(2-Fluoroethoxy)phenyl)-1,2,4-oxadiazol-3-yl)benzyl)-azetidine-3-carboxylic Acid], the 50% inhibitory concentration (IC50) at recombinant human S1P2 and on recombinant human S1P3 was over 1000 nM in each case.

Take `[15OH2]` [[^15O]water]: the “liver uptake (TAC) in LPS-treated mice compared to sham mice” value in series [4] is given as “no difference; also recorded: no significant change”.

Take `O=C(O)c1ccc(-c2ccc3oc(-c4ccc(-c5ccc(F)nc5)c(C(F)(F)F)c4)nc3c2)s1` [Compound 16, 5-(2-(4-(6-Fluoropyridin-3-yl)-3-(trifluoromethyl)phenyl)benzo-[d]oxazol-5-yl)thiophene-2-carboxylic Acid]: the EC50 on S1P1 [2] turned out to be 2.99 nM. Further, the 50% inhibitory concentration (IC50) at S1P1 [1] is 334 ± 59 nM.

As to `O=C(O)C1CCN(c2ccc3oc(-c4ccc(-c5ccc(OCCF)cc5)c(C(F)(F)F)c4)nc3c2)CC1` [Compound 18c, 1-(2-(4′-(2-Fluoroethoxy)-2-(trifluoromethyl)-[1,1′-biphenyl]-4-yl)benzo[d]oxazol-5-yl)piperidine-4-carboxylic Acid], a half-maximal effect on S1P1 [2] (EC50) was put at 11.1 nM.

Molecule `O=C(O)C1CCN(c2ccc3oc(-c4ccc(-c5ccc(C(F)(F)F)cc5)c(C(F)(F)F)c4)nc3c2)CC1` [Compound 18d, 1-(2-(2,4′-Bis(trifluoromethyl)-[1,1′-biphenyl]-4-yl)benzo[d]-oxazol-5-yl)piperidine-4-carboxylic Acid] registered an EC50 on S1P1 [2] of 4.47 nM. Also, at S1P1 [1], the 50% inhibitory concentration (IC50) was 498 ± 335 nM.

As to `O=C(O)C1CCN(c2ccc3oc(-c4ccc(-c5ccccc5OCCF)c(C(F)(F)F)c4)nc3c2)CC1` [Compound 18b, 1-(2-(2′-(2-Fluoroethoxy)-2-(trifluoromethyl)-[1,1′-biphenyl]-4-yl)benzo[d]oxazol-5-yl)piperidine-4-carboxylic Acid], at S1P1 [2], it took 3.04 nM to reach a half-maximal effect (EC50).

On to `O=C(O)C1CCN(Cc2ccc(-c3noc(-c4ccc(OCCF)c(C(F)(F)F)c4)n3)cc2)CC1` [Compound 28d, 1-(4-(5-(4-(2-Fluoroethoxy)-3-(trifluoromethyl)phenyl)-1,2,4-oxadiazol-3-yl)benzyl)piperidine-4-carboxylic Acid], for which the “decrease in S1P1 binding affinity relative to 28c” value at S1P1 [1] is recorded as 20 fold. The 50% inhibitory concentration (IC50) on recombinant human S1P2 and on recombinant human S1P3 was over 1000 nM in each case.

Turning to `O=C(O)C1CN(Cc2ccc(-c3noc(-c4ccc(OCCF)c(C(F)(F)F)c4)n3)cc2)C1` [Compound 28c, 1-(4-(5-(4-(2-Fluoroethoxy)-3-(trifluoromethyl)phenyl)-1,2,4-oxadiazol-3-yl)benzyl)azetidine-3-carboxylic Acid], the 50% inhibitory concentration (IC50) at recombinant human S1P2 and on recombinant human S1P3 was over 1000 nM each time.

On to `COc1ccc(-c2nc(-c3ccc(CN4CC(C(=O)O)C4)cc3)no2)cc1C(F)(F)F` [Compound 28f, 1-(4-(5-(4-Methoxy-3-(trifluoromethyl)phenyl)-1,2,4-oxadiazol-3-yl)benzyl)azetidine-3-carboxylic Acid], for which, on S1P1 [1], the concentration for half-maximal inhibition (IC50) was over 100 nM.

Regarding `CCOc1ccc(-c2nc(-c3ccc(CN4CC(C(=O)O)C4)cc3)no2)cc1` [Compound 28a, 1-(4-(5-(4-Ethoxyphenyl)-1,2,4-oxadiazol-3-yl)benzyl)azetidine-3-carboxylic Acid], the IC50 at recombinant human S1P2 is over 1000 nM.
